According to publication PMC6543826 (Bioorganic chemistry, 2018):
Values joined by “and” are separate entries in the source; they are usually repeats but may differ in a detail not shown here. Equal values may be shown once.

What was measured:
MDA-MB-435 = experiment: cells; assay type: cell-based
HL-60 (TB) = experiment: cells; assay type: cell-based
K-562 = experiment: cells; assay type: cell-based
PC-3 = experiment: cells; assay type: cell-based
A375 cells [1] = experiment: IncuCyte real time proliferation assay; assay type: cell-based, human; conditions: imaged every 1 h for 90 h
Outline: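 Real-time growth: 2000 A375 cells per well adhered for 24 h, then were treated with a range of test compound doses. Phase images were taken on IncuCyte ZOOM (10× objective) every 1 h for 90 h in total. Growth confluence was estimated from the images and plotted.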

CCRF-CEM = experiment: cells; assay type: cell-based
[2] = tested on: cleaved PARP in A375 cells; experiment: PARP cleavage western blot; assay type: cell-based, human; conditions: 12 h exposure
Outline: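 A375 cells (1,000,000 per well) were seeded 24 h, then exposed to several test compound doses for 12 h before lysis in buffer with protease/phosphatase inhibitors. Protein was measured by Bradford. 60 μg lysate was run on 10% SDS-PAGE and blotted to PVDF. Blots were probed for PARP and cleaved PARP, with vinculin as loading control. Done twice.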

HOP-62 = experiment: cells; assay type: cell-based
A498 = experiment: NCI-60 SRB screen, Renal cancer; assay type: cell-based, human
JNK2 = JNK2 (Homo sapiens, UniProt P45984); experiment: in vitro kinase assay, GST-c-Jun; assay type: biochemical
JNK2, sequence (P45984 whole entry): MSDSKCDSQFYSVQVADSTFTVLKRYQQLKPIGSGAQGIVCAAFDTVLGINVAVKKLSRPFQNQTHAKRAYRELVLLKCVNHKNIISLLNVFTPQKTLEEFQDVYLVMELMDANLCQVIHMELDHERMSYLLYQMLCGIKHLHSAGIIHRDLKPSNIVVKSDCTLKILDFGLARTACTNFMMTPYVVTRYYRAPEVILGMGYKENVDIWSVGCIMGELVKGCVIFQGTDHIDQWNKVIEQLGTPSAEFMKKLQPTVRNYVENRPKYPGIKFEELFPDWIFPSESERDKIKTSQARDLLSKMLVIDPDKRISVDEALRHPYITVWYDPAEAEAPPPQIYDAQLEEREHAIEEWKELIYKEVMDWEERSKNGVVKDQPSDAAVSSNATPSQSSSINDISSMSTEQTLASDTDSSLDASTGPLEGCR

SK-MEL-2 = experiment: cells; assay type: cell-based
NCI-H226 = experiment: cells; assay type: cell-based
HCT-116 = experiment: cells; assay type: cell-based
[3] = tested on: BRAF-mutant A375 melanoma cells; experiment: A375 cell viability, MTS assay; assay type: cell-based; conditions: Homo sapiens, A-375, 72 h, read-out: A375 Cell Viability IC50
Outline: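 A375 cells were kept in RPMI with 10% heat-inactivated FBS, Glutamax and penicillin/streptomycin at 37 °C in 5% CO2. 2000 cells per well were treated with a range of test compound doses for 72 h. Viability was read by MTS assay. Run in triplicate.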

SNB-19 = experiment: cells; assay type: cell-based
MDA-MB-468 = experiment: cells; assay type: cell-based
OVCAR-3 = experiment: cells; assay type: cell-based
p38MAPKα = p38MAPKα (Homo sapiens, UniProt Q16539); experiment: in vitro kinase assay, GST-ATF2; assay type: biochemical
p38MAPKα, sequence (Q16539 whole entry): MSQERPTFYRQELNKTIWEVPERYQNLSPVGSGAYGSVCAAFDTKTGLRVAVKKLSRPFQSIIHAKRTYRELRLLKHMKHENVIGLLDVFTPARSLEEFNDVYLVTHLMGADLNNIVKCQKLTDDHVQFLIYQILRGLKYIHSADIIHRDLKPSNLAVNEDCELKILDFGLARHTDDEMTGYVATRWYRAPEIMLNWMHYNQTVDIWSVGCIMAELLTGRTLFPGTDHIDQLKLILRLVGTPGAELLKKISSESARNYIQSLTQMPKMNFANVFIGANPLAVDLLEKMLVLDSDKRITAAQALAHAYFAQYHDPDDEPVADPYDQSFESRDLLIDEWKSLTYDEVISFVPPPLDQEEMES

HCC-2998 = experiment: cells; assay type: cell-based
ACHN = experiment: cells; assay type: cell-based
SF-539 = experiment: cells; assay type: cell-based
NCI-H23 = experiment: cells; assay type: cell-based
LOX IMVI = experiment: cells; assay type: cell-based
HT29 = experiment: cells; assay type: cell-based
SR = experiment: cells; assay type: cell-based
SK-MEL-5 = experiment: cells; assay type: cell-based
[4] = tested on: caspase 3/7 in A375 cells; experiment: IncuCyte Caspase 3/7 apoptosis assay; assay type: cell-based, human; conditions: doses of 3.7 and 33.3 μM, after 48 and 72 h
Outline: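 2000 A375 cells per well adhered for 24 h, then received test compound doses plus a constant concentration of IncuCyte Caspase-3/7 reagent. Cells were imaged on IncuCyte ZOOM (10× objective) at set time points, and stained cells were counted. Apoptotic cell number was normalized to percentage area confluence at the final time point.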

A375 cells [5] = experiment: anchorage dependent colony formation assay; assay type: cell-based, human; conditions: A375, 10–14 days
Outline: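 1000 A375 cells per 60 mm plate adhered for 24 h, then were treated with various test compound doses for 10–14 days. Plates were PBS-washed and fixed in 4% paraformaldehyde (15 min, room temperature). They were stained with 0.2% crystal violet in 20% methanol for 10 min, water-washed and imaged under microscope.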

MOLT-4 = experiment: cells; assay type: cell-based

In the case of O=C1c2ccccc2C(=O)c2c1oc1c2c(=O)[nH]c2ccc(Cl)cc21 [3b, 2-Chloronaphtho[2′,3′:4,5]furo[3,2-c]quinoline-6,7,12(5H)-trione], the GI50 (MDA-MB-435; Homo sapiens, MDA-MB-435) is reported as 0.3 µM, the CC50 (MDA-MB-435; Homo sapiens, MDA-MB-435, read-out: LC50) is reported as 4.07 µM and the “Growth percent (G%)” value (MDA-MB-435; MDA-MB-435, 10^−5 M, 48 h) is reported as 10.25%. The TGI (MDA-MB-435; MDA-MB-435, five-dose) was 1.20 µM, the “Growth percent (G%)” value (HL-60 (TB); HL-60(TB), 10^−5 M, 48 h) was 94.52% and the TGI (HL-60 (TB); HL-60 (TB), five-dose) was 5.25 µM. For the same molecule, the GI50 (HL-60 (TB); Homo sapiens, HL-60) was 1.7 µM, the CC50 (HL-60 (TB); Homo sapiens, HL-60, read-out: LC50) was 34.8 µM and the GI50 (K-562; Homo sapiens, K562) was 0.37 µM. For the same molecule, the CC50 (K-562; Homo sapiens, K562, read-out: LC50) was 50.1 µM, the “Growth percent (G%)” value (K-562; K-562, 10^−5 M, 48 h) was 12.90% and the TGI (K-562; K-562, five-dose) was 2.00 µM. For the same molecule, the GI50 (PC-3; Homo sapiens, PC-3) was 0.18 µM, the CC50 (PC-3; Homo sapiens, PC-3, read-out: LC50) was 1.58 µM and the “Growth percent (G%)” value (PC-3; PC-3, 10^−5 M, 48 h) was −33.26%. For the same molecule, the TGI (PC-3; PC-3, five-dose) was 0.46 µM, the “A375 real time proliferation (growth confluence), in words” value (A375 cells [1]) was “dose-dependent inhibition” and the “Growth percent (G%)” value (CCRF-CEM; 10^−5 M, 48 h) was 29.04%. For the same molecule, the GI50 (CCRF-CEM; Homo sapiens) was 0.41 µM, the CC50 (CCRF-CEM; Homo sapiens, read-out: LC50) was > 100 µM and the TGI (CCRF-CEM; five-dose) was 4.86 µM. For the same molecule, the “level of cleaved PARP in A375” value [2] was “elevated level”, the “Growth percent (G%)” value (HOP-62; HOP-62, 10^−5 M, 48 h) was −38.70% and the TGI (HOP-62; HOP-62, five-dose) was 0.65 µM. For the same molecule, the GI50 (HOP-62; Homo sapiens, HOP-62) was 0.2 µM, the CC50 (HOP-62; Homo sapiens, HOP-62, read-out: LC50) was 3.24 µM and the “Growth percent (G%)” value (A498; A498, 10^−5 M, 48 h) was 80.44%. The TGI (A498; A498, five-dose) was 0.95 µM, the GI50 (A498; Homo sapiens, A498) was 0.21 µM and the CC50 (A498; Homo sapiens, A498, read-out: LC50) was 3.55 µM. For the same molecule, the IC50 (JNK2) was 24 ± 1.24 µM, the “ability to inhibit JNK2 (in words)” value (JNK2) was “little tendency to inhibit” and the GI50 (SK-MEL-2; Homo sapiens, SK-MEL-2) was 1.74 µM. The CC50 (SK-MEL-2; Homo sapiens, SK-MEL-2, read-out: LC50) was 19.9 µM, the “Growth percent (G%)” value (SK-MEL-2; SK-MEL-2, 10^−5 M, 48 h) was 31.83% and the TGI (SK-MEL-2; SK-MEL-2, five-dose) was 5.13 µM. The GI50 (NCI-H226; Homo sapiens, NCI-H226) was 0.14 µM, the CC50 (NCI-H226; Homo sapiens, NCI-H226, read-out: LC50) was 0.87 µM and the “Growth percent (G%)” value (NCI-H226; NCI-H226, 10^−5 M, 48 h) was −28.80%. The TGI (NCI-H226; NCI-H226, five-dose) was 0.35 µM, the “Growth percent (G%)” value (HCT-116; HCT-116, 10^−5 M, 48 h) was −12.24% and the TGI (HCT-116; HCT-116, five-dose) was 1.10 µM. The GI50 (HCT-116; Homo sapiens, HCT-116) was 0.31 µM, the CC50 (HCT-116; Homo sapiens, HCT-116, read-out: LC50) was 4.57 µM and the IC50 [3] was 3.7 ± 0.6 µM. For the same molecule, the GI50 (SNB-19; Homo sapiens, SNB-19) was 0.31 µM, the CC50 (SNB-19; Homo sapiens, SNB-19, read-out: LC50) was 6.17 µM and the “Growth percent (G%)” value (SNB-19; SNB-19, 10^−5 M, 48 h) was 7.11%. The TGI (SNB-19; SNB-19, five-dose) was 1.10 µM, the GI50 (MDA-MB-468; Homo sapiens, MDA-MB-468) was 0.25 µM and the CC50 (MDA-MB-468; Homo sapiens, MDA-MB-468, read-out: LC50) was 4.57 µM. The “Growth percent (G%)” value (MDA-MB-468; MDA-MB-468, 10^−5 M, 48 h) was −32.41%, the TGI (MDA-MB-468; MDA-MB-468, five-dose) was 0.87 µM and the GI50 (OVCAR-3; Homo sapiens, OVCAR-3) was 0.24 µM. The CC50 (OVCAR-3; Homo sapiens, OVCAR-3, read-out: LC50) was 1.82 µM, the “Growth percent (G%)” value (OVCAR-3; OVCAR-3, 10^−5 M, 48 h) was −68.37% and the TGI (OVCAR-3; OVCAR-3, five-dose) was 0.56 µM. For the same molecule, the “ability to inhibit p38MAPKα (in words)” value (p38MAPKα) was “little tendency to inhibit”, the IC50 (p38MAPKα; p38MAPKα IC50, 10 μM GST-ATF2) was 28 µM and 27.9 µM and the “Growth percent (G%)” value (HCC-2998; HCC-2998, 10^−5 M, 48 h) was 65.07%. For the same molecule, the TGI (HCC-2998; HCC-2998, five-dose) was 2.57 µM, the CC50 (HCC-2998; Homo sapiens, HCC 2998, read-out: LC50) was 9.12 µM and the “Growth percent (G%)” value (ACHN; 10^−5 M, 48 h) was −14.18%. For the same molecule, the GI50 (ACHN; Homo sapiens) was 0.2 µM, the CC50 (ACHN; Homo sapiens, read-out: LC50) was 2.63 µM and the TGI (ACHN; five-dose) was 0.58 µM. The GI50 (SF-539; Homo sapiens, SF-539) was 0.23 µM, the CC50 (SF-539; Homo sapiens, SF-539, read-out: LC50) was 2.09 µM and the “Growth percent (G%)” value (SF-539; SF-539, 10^−5 M, 48 h) was −27.99%. It also gave a TGI (SF-539; SF-539, five-dose) of 0.56 µM, a GI50 (NCI-H23; Homo sapiens, NCI-H23) of 0.35 µM and a CC50 (NCI-H23; Homo sapiens, NCI-H23, read-out: LC50) of 7.08 µM. The “Growth percent (G%)” value (NCI-H23; NCI-H23, 10^−5 M, 48 h) was 21.21%, the TGI (NCI-H23; NCI-H23, five-dose) was 1.82 µM and the “Growth percent (G%)” value (LOX IMVI; 10^−5 M, 48 h) was 11.13%. For the same molecule, the GI50 (LOX IMVI; Homo sapiens) was 0.32 µM, the CC50 (LOX IMVI; Homo sapiens, read-out: LC50) was 3.98 µM and the TGI (LOX IMVI; five-dose) was 1.32 µM. The “Growth percent (G%)” value (HT29; HT29, 10^−5 M, 48 h) was 66.37%, the TGI (HT29; HT29, five-dose) was 12.88 µM and the GI50 (HT29; Homo sapiens, HT-29) was 3.72 µM. For the same molecule, the CC50 (HT29; Homo sapiens, HT-29, read-out: LC50) was 39.8 µM, the “Growth percent (G%)” value (SR; 10^−5 M, 48 h) was 33.72% and the GI50 (SR; Homo sapiens) was 0.5 µM. For the same molecule, the CC50 (SR; Homo sapiens, read-out: LC50) was > 100 µM, the TGI (SR; five-dose) was 3.98 µM and the GI50 (SK-MEL-5; Homo sapiens, SK-MEL-5) was 1.3 µM. For the same molecule, the CC50 (SK-MEL-5; Homo sapiens, SK-MEL-5, read-out: LC50) was 3.72 µM, the “Growth percent (G%)” value (SK-MEL-5; SK-MEL-5, 10^−5 M, 48 h) was 12.31% and the TGI (SK-MEL-5; SK-MEL-5, five-dose) was 1.20 µM. The “caspase 3/7 activity in A375” value [4] was “activation of caspase 3/7”, the “concentration at which inhibition of colony forming ability starts” value (A375 cells [5]) was 10 µM and the GI50 (MOLT-4; Homo sapiens, MOLT-4) was 0.44 µM. For the same molecule, the CC50 (MOLT-4; Homo sapiens, MOLT-4, read-out: LC50) was > 100 µM, the “Growth percent (G%)” value (MOLT-4; MOLT-4, 10^−5 M, 48 h) was 18.44% and the TGI (MOLT-4; MOLT-4, five-dose) was 3.16 µM.
